Experimental data as given in PubChem BioAssay AID1745 (Sanford-Burnham Center for Chemical Genomics, 2009).
Calls of active or inactive are those of the source.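 The calls were made as follows: active = cell kill with TRAIL plus compound beats the two separate kills summed, at every dose, and climbs with dose; inactive = the rest.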

System: 184B5 cells, TRAIL potentiation, ATPlite cytotoxicity, 24 h
Experiment: TRAIL co-treatment toxicity in normal 184B5 cells, confirmation, counter-screen for TRAIL sensitizer project, 184B5 normal mammary epithelial cells (AID 1745)
Conditions: stronger effect = higher value
In short: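 Probe or stimulus – TRAIL, 1000 ng/mL final, added after compound pretreatment · Assay system – Normal (non-cancer) 184B5 cells · Doses – compound at final concentrations from 1.25 to 5 µM · Timing – seeding 24 h prior, compound 4 h, TRAIL 24 h, 37 °C · Signal – ATP-based luminescence using ATPLite reagent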

[1] = compound alone cytotoxicity, at 5 µM
[2] = compound plus TRAIL, at 1.25 µM

SMILES: CSc1nc(-c2ccccc2)nc(C(Cl)Cl)n1
- cytotoxicity with TRAIL (at 5 µM): 32% (inactive)
- cytotoxicity [1]: 22%
- cytotoxicity (compound alone, at 1.25 µM): 19%
- cytotoxicity (compound alone, at 2.5 µM): 22%
- cytotoxicity with TRAIL [2]: 28%
- cytotoxicity with TRAIL (compound plus TRAIL, at 2.5 µM): 28%

SMILES: CCSc1nc(-c2ccccc2)nc(C(Cl)Cl)n1
- cytotoxicity with TRAIL (at 5 µM): 25% (inactive)
- cytotoxicity [1]: 11%
- cytotoxicity (compound alone, at 1.25 µM): 10%
- cytotoxicity (compound alone, at 2.5 µM): 11%
- cytotoxicity with TRAIL [2]: 21%
- cytotoxicity with TRAIL (compound plus TRAIL, at 2.5 µM): 22%

SMILES: CSc1nc(-c2ccc(C)cc2)nc(C(Cl)Cl)n1
- cytotoxicity with TRAIL (at 5 µM): 41% (inactive)
- cytotoxicity [1]: 9%
- cytotoxicity (compound alone, at 1.25 µM): 2%
- cytotoxicity (compound alone, at 2.5 µM): 6%
- cytotoxicity with TRAIL [2]: 35%
- cytotoxicity with TRAIL (compound plus TRAIL, at 2.5 µM): 39%
